In brackets after ≈: the same amount, converted by molar mass.
Legend:
Staphylococcus aureus [1] = experiment: Antibacterial activity against methicilin-resistant Staphylococcus aureus NRS 186 assessed as reduction in bacterial growth; format: functional
Summary of the method: (§1)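 CLSI broth microdilution in cation-supplemented Mueller–Hinton broth II. Starter cultures were grown overnight at 37 °C with shaking from a single MHA colony, then diluted by OD600 to ~10^6 CFU/mL. Compounds came from 10 mg/mL DMSO stocks and were tested two-fold from 64 to 0.5 mg/L. Plates were incubated 37 °C for 18–24 h. MIC was taken as the lowest concentration with no visible growth. Three independent runs, each in duplicate.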

Staphylococcus aureus [2] = experiment: Antibacterial activity against methicilin-resistant Staphylococcus aureus NRS 119 assessed as reduction in bacterial growth; format: functional; summary of the method: as §1
[3] = Selectivity index, ratio of CC50 for cytotoxicity against african green monkey Vero cells assessed as reduction in cell viability to MIC for antibacterial activity against Staphylococcus aureus ATCC 29213 assessed as reduction in bacterial growth; format: toxicity, cell-based; details: read-out: Selectivity Index
Staphylococcus aureus [4] = experiment: Antibacterial activity against vancomycin-resistant Staphylococcus aureus VRS 4 assessed as reduction in bacterial growth; format: functional; summary of the method: as §1
Staphylococcus aureus [5] = experiment: Antibacterial activity against Staphylococcus aureus ATCC 29213 assessed as reduction in bacterial growth; format: functional
Summary of the method: (§2)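 CLSI broth microdilution in cation-supplemented Mueller–Hinton broth II; overnight starter cultures (37 °C, shaking, 18–24 h) adjusted by OD600 to ~10^6 CFU/mL. Compounds dosed from DMSO stocks (10 mg/mL stock) as two-fold dilutions, 64–0.5 mg/L. Plates held 37 °C, 18–24 h. MIC = lowest concentration without visible growth. Three independent runs, each in duplicate.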

Staphylococcus aureus [6] = experiment: Antibacterial activity against methicilin-resistant Staphylococcus aureus NRS 100 assessed as reduction in bacterial growth; format: functional; summary of the method: as §1
Staphylococcus aureus [7] = experiment: Antibacterial activity against vancomycin-resistant Staphylococcus aureus VRS 1 assessed as reduction in bacterial growth; format: functional; summary of the method: as §1
Enterococcus faecium [8] = experiment: Antibacterial activity against vancomycin-resistant Enterococcus faecium NR 31909 assessed as inhibition of bacterial growth
Enterococcus faecalis [9] = experiment: Antibacterial activity against vancomycin-susceptible Enterococcus faecalis NR 31887 assessed as inhibition of bacterial growth incubated for 18 to 24 hrs by broth microdilution assay; format: functional; details: time 18-24 hrs; summary of the method: as §2
Staphylococcus aureus [10] = experiment: Antibacterial activity against methicilin-resistant Staphylococcus aureus NRS 129 assessed as reduction in bacterial growth; format: functional; summary of the method: as §1
Escherichia coli = experiment: Antibacterial activity against Escherichia coli ATCC 25922 assessed as reduction in bacterial growth; format: functional; summary of the method: as §2
Acinetobacter baumannii = experiment: Antibacterial activity against Acinetobacter baumannii BAA-1605 assessed as reduction in bacterial growth; format: functional; summary of the method: as §2
Enterococcus faecalis [11] = experiment: Antibacterial activity against vancomycin-susceptible Enterococcus faecalis NR 31888 assessed as inhibition of bacterial growth incubated for 18 to 24 hrs by broth microdilution assay; format: functional; details: time 18-24 hrs; summary of the method: as §2
Enterococcus faecalis [12] = experiment: Antibacterial activity against vancomycin-susceptible Enterococcus faecalis NR 31884 assessed as inhibition of bacterial growth incubated for 18 to 24 hrs by broth microdilution assay; format: functional; details: time 18-24 hrs; summary of the method: as §2
Staphylococcus aureus [13] = experiment: Antibacterial activity against methicilin-resistant Staphylococcus aureus NRS 192 assessed as reduction in bacterial growth; format: functional; summary of the method: as §1
Enterococcus faecium [14] = experiment: Antibacterial activity against vancomycin-resistant Enterococcus faecium NR 31903 assessed as inhibition of bacterial growth
Staphylococcus aureus [15] = experiment: Bactericidal activity against Staphylococcus aureus ATCC 29213 incubated for 24 hrs by time-kill assay; format: functional, organism-based
Summary of the method: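 Time-kill: S. aureus ATCC 29213 at ~10^6 CFU/mL in MHBII, exposed to 1× and 10× MIC, 37 °C with shaking for 24 h. Surviving CFU/mL plotted over time; mean of replicate experiments in duplicate.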

Pseudomonas aeruginosa = experiment: Antibacterial activity against Pseudomonas aeruginosa ATCC 27853 assessed as reduction in bacterial growth; format: functional; summary of the method: as §2
Staphylococcus aureus [16] = experiment: Antibacterial activity against methicilin-resistant Staphylococcus aureus NRS 191 assessed as reduction in bacterial growth; format: functional; summary of the method: as §1
Enterococcus faecium [17] = experiment: Antibacterial activity against vancomycin-resistant Enterococcus faecium NR 31912 assessed as inhibition of bacterial growth
Enterococcus faecalis [18] = experiment: Antibacterial activity against vancomycin-susceptible Enterococcus faecalis NR 31885 assessed as inhibition of bacterial growth incubated for 18 to 24 hrs by broth microdilution assay; format: functional; details: time 18-24 hrs; summary of the method: as §2
Enterococcus faecalis [19] = experiment: Antibacterial activity against vancomycin-susceptible Enterococcus faecalis NR 31886 assessed as inhibition of bacterial growth incubated for 18 to 24 hrs by broth microdilution assay; format: functional; details: time 18-24 hrs; summary of the method: as §2
[20] = Cytotoxicity against african green monkey Vero cells assessed as reduction in cell viability incubated for 72 hrs by MTT assay; format: toxicity, cell-based; details: chlorocebus sabaeus
Summary of the method: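 Vero (ATCC CCL-81) cells seeded at ~10^3 per well, 37 °C, 5% CO2. After 24 h, compound added at 100–12.5 μg/mL for 72 h. MTT then given for 4 h at 37 °C, formazan dissolved in DMSO, absorbance read at 540 nm. CC50 taken as the concentration giving 50% viability loss; doxorubicin as positive control; triplicate.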

Staphylococcus aureus [21] = experiment: Antibacterial activity against methicilin-resistant Staphylococcus aureus NRS 194 assessed as reduction in bacterial growth; format: functional; summary of the method: as §1
Staphylococcus aureus [22] = experiment: Antibacterial activity against methicilin-resistant Staphylococcus aureus NRS 198 assessed as reduction in bacterial growth; format: functional; summary of the method: as §1
Staphylococcus aureus [23] = experiment: Antibacterial activity against methicilin-resistant Staphylococcus aureus NRS 193 assessed as reduction in bacterial growth; format: functional; summary of the method: as §1
Klebsiella pneumoniae = experiment: Antibacterial activity against Klebsiella pneumoniae BAA-1705 assessed as reduction in bacterial growth; format: functional; summary of the method: as §2
Staphylococcus aureus [24] = experiment: Antibacterial activity against vancomycin-resistant Staphylococcus aureus VRS 12 assessed as reduction in bacterial growth; format: functional; summary of the method: as §1

SMILES | MIC (Staphylococcus aureus [1]) | MIC (Staphylococcus aureus [2]) | selectivity ratio [3] | MIC (Staphylococcus aureus [4]) | MIC (Staphylococcus aureus [5]) | MIC (Staphylococcus aureus [6]) | MIC (Staphylococcus aureus [7]) | MIC (Enterococcus faecium [8]) | MIC (Enterococcus faecalis [9]) | MIC (Staphylococcus aureus [10]) | MIC (Escherichia coli) | MIC (Acinetobacter baumannii) | MIC (Enterococcus faecalis [11]) | MIC (Enterococcus faecalis [12]) | MIC (Staphylococcus aureus [13]) | MIC (Enterococcus faecium [14]) | MIC (Pseudomonas aeruginosa) | MIC (Staphylococcus aureus [16]) | MIC (Enterococcus faecium [17]) | MIC (Enterococcus faecalis [18]) | also measured
O=C1N/C(=N\c2nc3ccccc3o2)S/C1=C\c1cc(Cl)ccc1O | 0.5 µg/mL (≈ 1.34 µM) | 1 µg/mL (≈ 2.69 µM) | > 20 | 1 µg/mL (≈ 2.69 µM) | 1 µg/mL (≈ 2.69 µM) | 0.5 µg/mL (≈ 1.34 µM) | 1 µg/mL (≈ 2.69 µM) | 0.125 µg/mL (≈ 0.336 µM) | 2 µg/mL (≈ 5.38 µM) | 0.5 µg/mL (≈ 1.34 µM) | > 64 µg/mL | > 64 µg/mL | 4 µg/mL (≈ 10.8 µM) | 4 µg/mL (≈ 10.8 µM) | 1 µg/mL (≈ 2.69 µM) | 1 µg/mL (≈ 2.69 µM) | > 64 µg/mL | 0.5 µg/mL (≈ 1.34 µM) | 0.125 µg/mL (≈ 0.336 µM) | 4 µg/mL (≈ 10.8 µM) | Activity (Staphylococcus aureus [15]): Dose-Dependent Effect; MIC (Enterococcus faecalis [19]): 4 µg/mL (≈ 10.8 µM); CC50 at 72 h [20]: > 20 µg/mL; MIC (Staphylococcus aureus [21]): 1 µg/mL (≈ 2.69 µM); MIC (Staphylococcus aureus [22]): 1 µg/mL (≈ 2.69 µM); MIC (Staphylococcus aureus [23]): 1 µg/mL (≈ 2.69 µM); MIC (Klebsiella pneumoniae): > 64 µg/mL; MIC (Staphylococcus aureus [24]): 0.5 µg/mL (≈ 1.34 µM)
O=C1N/C(=N\c2nc3ccccc3o2)S/C1=C\c1cc(Br)ccc1O | 0.5 µg/mL (≈ 1.2 µM) | 1 µg/mL (≈ 2.4 µM) | > 20 | 1 µg/mL (≈ 2.4 µM) | 1 µg/mL (≈ 2.4 µM) | 0.5 µg/mL (≈ 1.2 µM) | 1 µg/mL (≈ 2.4 µM) | 0.125 µg/mL (≈ 0.3 µM) | 2 µg/mL (≈ 4.8 µM) | 0.5 µg/mL (≈ 1.2 µM) | > 64 µg/mL | > 64 µg/mL | 4 µg/mL (≈ 9.61 µM) | 4 µg/mL (≈ 9.61 µM) | 1 µg/mL (≈ 2.4 µM) | 1 µg/mL (≈ 2.4 µM) | > 64 µg/mL | 0.5 µg/mL (≈ 1.2 µM) | 0.125 µg/mL (≈ 0.3 µM) | 4 µg/mL (≈ 9.61 µM) | Activity (Staphylococcus aureus [15]): Dose-Dependent Effect; MIC (Enterococcus faecalis [19]): 4 µg/mL (≈ 9.61 µM); CC50 at 72 h [20]: > 20 µg/mL; MIC (Staphylococcus aureus [21]): 1 µg/mL (≈ 2.4 µM); MIC (Staphylococcus aureus [22]): 1 µg/mL (≈ 2.4 µM); MIC (Staphylococcus aureus [23]): 1 µg/mL (≈ 2.4 µM); MIC (Klebsiella pneumoniae): > 64 µg/mL; MIC (Staphylococcus aureus [24]): 0.5 µg/mL (≈ 1.2 µM)
O=C1N/C(=N\c2nc3ccccc3o2)S/C1=C\c1cccc(O)c1 | 1 µg/mL (≈ 2.96 µM) | 2 µg/mL (≈ 5.93 µM) | > 20 | 2 µg/mL (≈ 5.93 µM) | 2 µg/mL (≈ 5.93 µM) | 1 µg/mL (≈ 2.96 µM) | 2 µg/mL (≈ 5.93 µM) | 0.25 µg/mL (≈ 0.741 µM) | 8 µg/mL (≈ 23.7 µM) | 2 µg/mL (≈ 5.93 µM) | > 64 µg/mL | > 64 µg/mL | 16 µg/mL (≈ 47.4 µM) | 16 µg/mL (≈ 47.4 µM) | 2 µg/mL (≈ 5.93 µM) | 4 µg/mL (≈ 11.9 µM) | > 64 µg/mL | 2 µg/mL (≈ 5.93 µM) | 0.25 µg/mL (≈ 0.741 µM) | 16 µg/mL (≈ 47.4 µM) | MIC (Enterococcus faecalis [19]): 16 µg/mL (≈ 47.4 µM); CC50 at 72 h [20]: > 40 µg/mL; MIC (Staphylococcus aureus [21]): 2 µg/mL (≈ 5.93 µM); MIC (Staphylococcus aureus [22]): 2 µg/mL (≈ 5.93 µM); MIC (Staphylococcus aureus [23]): 2 µg/mL (≈ 5.93 µM); MIC (Klebsiella pneumoniae): > 64 µg/mL; MIC (Staphylococcus aureus [24]): 2 µg/mL (≈ 5.93 µM)
COc1cc(/C=C2\S/C(=N/c3nc4ccccc4o3)NC2=O)ccc1O | 2 µg/mL (≈ 5.44 µM) | 4 µg/mL (≈ 10.9 µM) | > 20 | 4 µg/mL (≈ 10.9 µM) | 2 µg/mL (≈ 5.44 µM) | 2 µg/mL (≈ 5.44 µM) | 4 µg/mL (≈ 10.9 µM) | 0.25 µg/mL (≈ 0.68 µM) | 16 µg/mL (≈ 43.6 µM) | 4 µg/mL (≈ 10.9 µM) | > 64 µg/mL | > 64 µg/mL | 16 µg/mL (≈ 43.6 µM) | 16 µg/mL (≈ 43.6 µM) | 4 µg/mL (≈ 10.9 µM) | 4 µg/mL (≈ 10.9 µM) | > 64 µg/mL | 2 µg/mL (≈ 5.44 µM) | 0.25 µg/mL (≈ 0.68 µM) | 16 µg/mL (≈ 43.6 µM) | MIC (Enterococcus faecalis [19]): 16 µg/mL (≈ 43.6 µM); CC50 at 72 h [20]: > 40 µg/mL; MIC (Staphylococcus aureus [21]): 4 µg/mL (≈ 10.9 µM); MIC (Staphylococcus aureus [22]): 4 µg/mL (≈ 10.9 µM); MIC (Staphylococcus aureus [23]): 4 µg/mL (≈ 10.9 µM); MIC (Klebsiella pneumoniae): > 64 µg/mL; MIC (Staphylococcus aureus [24]): 2 µg/mL (≈ 5.44 µM)
